A selection: hits, their analogues and other compounds. The true share with any hit is near 3.5%.
RGS4 pot: RGS4 potentiators or activators, primary screen, cell-based, HEK293 M3R inducible RGS4, calcium flux; carbachol calcium flux Fluo4; hits give low values; 0.92% of 310,000 active; B-score at 10 µM; AID 463111, 2010;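 active = B-score of the integrated calcium signal more than 4 SD below the library mean, with starting fluorescence not abnormally high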;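 note: negative B-score means reduced calcium response which marks RGS4 activation or potentiation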
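Also added: carbachol at ECmax as muscarinic agonist stimulus; Assay system: HEK293 cells with stable M3R and inducible RGS4; Timing: overnight RGS4 induction, 30 min dye load 37 °C, 20 min compound RT; Measured by: Fluo4-AM (2 µM) calcium-flux fluorescence, kinetic read.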
MrgX1 antag: antagonists of human MrgX1 receptor, primary screen, HEK293 cells, Fluo-4 calcium flux; Mas-related G-protein coupled receptor member X1 (Homo sapiens), Q96LB2; BAM8-22 antagonism; hits give low values; 1.3% of 310,000 active; B-score at 10 µM;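 active = calcium-response B-score plate-corrected more than 3 library SD below zero, starting fluorescence within 5 deviations, no agonist response on first addition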;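 note: peak minus trough fluorescence over baseline after final BAM8-22 challenge near maximal dose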
Target sequence (Q96LB2 whole entry, looked up): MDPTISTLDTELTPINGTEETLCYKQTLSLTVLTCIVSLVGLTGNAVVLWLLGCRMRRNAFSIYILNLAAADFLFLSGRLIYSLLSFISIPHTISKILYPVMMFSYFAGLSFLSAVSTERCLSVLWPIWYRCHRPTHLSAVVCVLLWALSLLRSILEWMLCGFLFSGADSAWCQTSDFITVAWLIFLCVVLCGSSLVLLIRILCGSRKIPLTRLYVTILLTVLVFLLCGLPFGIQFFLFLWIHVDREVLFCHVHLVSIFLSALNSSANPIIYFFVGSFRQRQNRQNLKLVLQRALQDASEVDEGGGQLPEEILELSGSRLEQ
RGS4 inh: RGS4 inhibitors, primary screen, cell-based, HEK293 M3R inducible RGS4, calcium flux; AID 463165, 2010; B-score at 10 µM; Regulator of G-protein signaling 4 (Homo sapiens), P49798; Fluo-4 calcium flux; hits give high values; triggered by carbachol at its EC20; 0.45% of 310,000 active;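 active = B-score, a plate-corrected calcium signal, over three deviations above library mean, with baseline fluorescence within five deviations of library mean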;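 note: RGS4 expression induced by doxycycline in cells with stable M3 receptor; B-score is computed from the integrated fluorescence ratio over baseline after carbachol; higher B-score means a larger calcium signal and so more RGS4 inhibition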
Target sequence (P49798 whole entry, looked up): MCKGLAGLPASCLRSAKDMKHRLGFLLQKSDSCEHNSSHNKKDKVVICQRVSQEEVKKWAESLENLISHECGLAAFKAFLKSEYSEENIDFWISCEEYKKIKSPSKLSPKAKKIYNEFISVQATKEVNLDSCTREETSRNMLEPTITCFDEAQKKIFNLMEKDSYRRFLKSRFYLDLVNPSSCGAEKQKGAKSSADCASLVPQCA
MrgX1 ag: agonists of human MrgX1 receptor, primary screen, HEK293 cells, Fluo-4 calcium flux. B-score at 10 µM. Fluo-4 calcium fluorescence, agonist mode; hits give high values. 0.44% of 310,000 active. Mas-related G-protein coupled receptor member X1 (Homo sapiens), Q96LB2;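 active = calcium response B-score plate-corrected fluorescence ratio at least 3 library SD, with starting fluorescence B-score inside 5 SD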
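times = overnight plating, then 30 min 37 °C plus 30 min room-temperature dye loading | assay system = stable human MrgX1 HEK293 cell line | input = fifteen thousand cells per well | signal = kinetic calcium dye fluorescence, Fluo-4 NW | dosing = compound delivered in addition one of three | read-out = B-scored fluorescence response ratio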
MrgX1 PAM: positive allosteric modulators of MrgX1, primary screen, HEK293 cells, Fluo-4 calcium flux; B-score at 10 µM; AID 588675, 2011; Mas-related G-protein coupled receptor member X1 (Homo sapiens), Q96LB2; 0.63% of 310,000 active; FDSS; hits give high values;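 active = plate-corrected calcium response at least 3 library SD above typical, normal starting fluorescence, not activating the receptor alone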;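 note: compound read alongside a low EC10 to EC30 dose of BAM8-22 agonist; peak minus trough fluorescence over baseline measured at the second addition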
MrgX1 PAM conf: MrgX1 positive allosteric modulators, duplicate retest, confirmation, HEK293 cells, Fluo-4 calcium flux; shares compounds with MrgX1 PAM; Fluo-4 calcium fluorescence, FDSS; activation (ratio percentage), % at 10 µM; 13% of 1,200 active; AID 602413, 2012;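 active = ratio at least 3 SD above the weak peptide control, stable starting fluorescence, no direct agonism earlier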;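 note: compound followed by low BAM8-22 agonist challenge near EC20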
HEK293 Ca flux: nonspecific calcium signal in parental HEK293, confirmation, counter-screen for MrgX1 antagonist project, parental HEK293 cells, Fluo-4 calcium flux | shares compounds with MrgX1 antag | Fluo-4 calcium fluorescence, FDSS | fluorescence ratio F(max-min)/F0 at 10 µM | 2% of 4,000 active;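 active = duplicate-averaged calcium fluorescence ratio at least three times the standard deviation of buffer wells, a nonspecific response in parental cells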
HEK293 Ca counter: calcium response in parental HEK293 cells, primary screen, counter-screen for MrgX1 allosteric activator project, cell-based, Fluo-4 calcium flux, duplicate. fluorescence ratio F(max-min)/F0 at 10 µM. 0.4% of 4,000 active. AID 624114, 2012. Fluo-4 fluorescence ratio; hits give high values. shares compounds with MrgX1 antag;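 active = calcium fluorescence ratio, averaged over duplicates, at least 3 SD of the buffer-well ratio, meaning a nonspecific response in receptor-free cells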;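 note: untransfected parental HEK293 lacking MrgX1 used as counterscreen for MrgX1 allosteric activators; fluorescence change taken during the second addition on a kinetic imager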
HEK293 Ca cntr2: calcium response in parental HEK293 cells, primary screen, counter-screen for MrgX1 agonist project, cell-based, Fluo-4 calcium flux, duplicate, agonist mode; shares compounds with MrgX1 antag; Fluo-4 calcium fluorescence (FDSS); hits give high values; fluorescence ratio F(max-min)/F0 at 10 µM; 8.7% of 4,000 active; AID 624115, 2012;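 active = calcium fluorescence ratio at least three times the spread of buffer wells, meaning a non-specific response in parental cells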
Large screens that a line does not name were inactive (follow-up assays come after a bar, where shown).

Cc1ccc(N)c(C(O)(C(F)(F)F)C(F)(F)F)c1	none
CCc1cccc(NC(=O)c2ccc(NS(=O)(=O)c3c(C)noc3C)cc2)c1	MrgX1 PAM 15 | MrgX1 PAM conf 15% | HEK293 Ca flux inactive | HEK293 Ca counter inactive | HEK293 Ca cntr2 inactive
CC(=O)c1ccc(OCCCC(=O)N(CCC2=CCCCC2)c2c(N)n(Cc3ccccc3)c(=O)[nH]c2=O)cc1	none
O=c1c(NCCc2ccc(Cl)cc2)c(-c2ccccc2)c1=O	none
CCOC(=O)CN(C)C(=O)CCc1nnc(-c2ccc(-c3ccccc3)cc2)o1	none
CCCc1cc(C(N)=O)c(NC(=O)c2ccoc2C)s1	MrgX1 PAM 8.69 | MrgX1 PAM conf inactive | HEK293 Ca flux inactive | HEK293 Ca counter inactive | HEK293 Ca cntr2 inactive
O=C1NC(Cc2ccccc2)C(=O)Nc2ccc(Br)cc21 (stereo unspecified)	MrgX1 PAM 9.1 | MrgX1 PAM conf inactive | HEK293 Ca flux inactive | HEK293 Ca counter inactive | HEK293 Ca cntr2 inactive
O=C(C1CC1)N1CCc2cc(Br)cc(S(=O)(=O)N3CCCCCC3)c21	MrgX1 PAM 11 | MrgX1 PAM conf inactive | HEK293 Ca flux inactive | HEK293 Ca counter inactive | HEK293 Ca cntr2 inactive
Cn1c(=O)[nH]c(=O)c2c1nc(N1CCNCC1)n2Cc1ccccc1Cl	MrgX1 PAM 10.4 | MrgX1 PAM conf inactive | HEK293 Ca flux inactive | HEK293 Ca counter inactive | HEK293 Ca cntr2 inactive
CCN(CC)S(=O)(=O)c1cccc(C(=O)Nc2ccc3c(c2)OCO3)c1	none
Cc1cc(C(=O)Nc2ccc3ccccc3c2)c(C)o1	none
COc1ccc(-c2cc(C(F)(F)F)n3ncc(C(=O)N(C)Cc4ccccc4)c3n2)cc1	MrgX1 PAM 6.94 | MrgX1 PAM conf inactive | HEK293 Ca flux inactive | HEK293 Ca counter inactive | HEK293 Ca cntr2 inactive
CCN(Cc1cc2cc(C)ccc2[nH]c1=O)C(=O)c1cccc([N+](=O)[O-])c1	none
CCOC(=O)c1sc(N/N=C/c2ccccc2)nc1C	none
O=C(CSc1nc2ccccc2[nH]1)NCc1ccc(F)cc1	MrgX1 PAM 9.48 | MrgX1 PAM conf inactive | HEK293 Ca flux inactive | HEK293 Ca counter inactive | HEK293 Ca cntr2 inactive
CCN(CC)C(=O)Oc1ccnc2cc(Cl)ccc12	MrgX1 PAM 7.44 | MrgX1 PAM conf inactive | HEK293 Ca flux inactive | HEK293 Ca counter inactive | HEK293 Ca cntr2 inactive
Cc1cccc(C)c1NC(=O)CN(C)C(=O)c1cccc(S(=O)(=O)N2CCN(c3ccc(F)cc3)CC2)c1	MrgX1 PAM 9.02 | MrgX1 PAM conf inactive | HEK293 Ca flux inactive | HEK293 Ca counter inactive | HEK293 Ca cntr2 inactive
Nc1ccc(Cl)c(S(=O)(=O)Nc2ccc(Cl)cc2)c1	none
c1nc(N2CCC3(CC2)OCCO3)c2c3c(sc2n1)CCCC3	MrgX1 PAM 17 | MrgX1 PAM conf inactive | HEK293 Ca flux inactive | HEK293 Ca counter inactive | HEK293 Ca cntr2 inactive
CCCCn1c(SCC(=O)NCc2ccco2)nc2ccccc2c1=O	none
O=C(Nc1cccc(-c2cn3ccccc3n2)c1)c1ccccc1	MrgX1 PAM 6.78 | MrgX1 PAM conf 8.4% | HEK293 Ca flux inactive | HEK293 Ca counter inactive | HEK293 Ca cntr2 inactive

Screens as filed in PubChem BioAssay.
